Experimental data collected from several papers.
Each line is one published result; the experiments were not run side by side.
CYP2C8: Cytochrome P450 2C8 (CYP2C8, Homo sapiens, UniProt P10632)
CYP2C9: Cytochrome P450 2C9 (CYP2C9, Homo sapiens, UniProt P11712)

| SMILES | tested on | assay | system | setting | measurement | result |
| --- | --- | --- | --- | --- | --- | --- |
| CSc1ccccc1C(=O)NCCn1cc(C(=O)NCc2cccc(C)n2)c(=O)c2cc3c(cc21)OC(F)(F)O3 | CYP2C8 | enzyme activity, inhibitor | human, liver microsomes | 20 min, without NADPH, with preincubation | IC50 | > 100 µM |
| OCc1ccc(-c2nn(Cc3ccccc3)c3ccccc23)o1 |  | metabolic stability | rat, liver microsomes | 1 µM, pH 7.4 | half-life | 6 min |
| C=C(F)C(=O)N1CCN(c2nc(OC[C@@H]3CCCN3C)nc3c2CCN(c2cccc4cccc(Cl)c24)C3)C[C@@H]1CC#N |  | chemical stability, HPLC | glutathione solution | 5 µM, pH 7.4 | half-life | 520 min |
| CN(C)C(=O)c1cc2cnc(Nc3ccc(-c4ccc5c(=O)cc(N6CCOCC6)oc5c4)cc3)nc2n1C1CCCC1.Cl |  |  | BALB/c mouse, plasma | oral, 20 mg/kg | AUC | 7810 ng·h/mL |
| CC(C)(O)[C@@H]1CC[C@](C)([C@H]2[C@@H](O)C[C@@]3(C)[C@@H]4C[C@H](O[C@@H]5O[C@H](CO)[C@@H](O)[C@H](O)[C@H]5O)[C@H]5C(C)(C)[C@@H](O[C@@H]6OC[C@@H](O)[C@H](O)[C@H]6O)CC[C@@]56C[C@@]46CC[C@]23C)O1 | CYP2C9 | enzyme activity, inhibitor | human, liver microsomes |  | IC50 | > 200 µM |
| NCc1ccc(-c2nn(Cc3ccncc3)c3ccccc23)o1 |  |  | male CD-1 mouse, plasma | oral, 10 mg/kg | bioavailability | 15% |
| CC(=O)O[C@H]1[C@H](O[C@H]2CC[C@]34C[C@]35CC[C@]3(C)[C@@H]([C@@]6(C)CC[C@@H](C(C)(C)O)O6)[C@@H](O)C[C@@]3(C)[C@@H]5C[C@H](O[C@@H]3O[C@H](CO)[C@@H](O)[C@H](O)[C@H]3O)[C@H]4C2(C)C)OC[C@@H](OC(C)=O)[C@@H]1O | CYP2C9 | enzyme activity, inhibitor | human, liver microsomes |  | IC50 | 116 µM |
| Cc1ccc(OCC(=O)N[C@@H](Cc2c[nH]c3ccccc23)C(=O)OC(C)C)cc1 |  | chemical stability | simulated intestinal fluid |  | half-life | > 300 min |
| Cc1cccc(-c2nnc(N[C@@H](Cc3ccc(C#N)cc3)C(=O)N3CCc4ccccc43)o2)c1 |  | metabolic stability | rat, liver microsomes | 10 µM, pH 7.4 | half-life | 18 min |
| CSc1ccccc1C(=O)NCCn1cc(C(=O)NCc2cccc(C)n2)c(=O)c2cc3c(cc21)OCO3 | CYP2C8 | enzyme activity, inhibitor | human, liver microsomes | 20 min, without NADPH, with preincubation | IC50 | > 100 µM |
| COc1cc(Cn2nc(-c3ccc(CO)o3)c3ccccc32)ccn1 |  | metabolic stability | rat, liver microsomes | 1 µM, pH 7.4 | half-life | 7 min |
| N#Cc1ccc(C[C@@H](Nc2c(Nc3ccc(F)cc3)c(=O)c2=O)C(=O)N2CCc3ccccc32)cc1 |  | metabolic stability | rat, liver microsomes | 10 µM, pH 7.4 | half-life | 15 min |
